Data reported in ChEMBL document CHEMBL2390922, “Synthesis and biological evaluation of sulforaphane derivatives as potential antitumor agents” (Eur J Med Chem, 2013).

system: MCF7; experiment: Cytotoxicity against human MCF7 cells after 72 hrs by MTT assay; type: functional, cell-based; conditions: MCF7, 72 h
Method in brief: (§1)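 Cells were grown in RPMI-1640 or DMEM with 10% NBS or FBS and 100 U/mL penicillin, at 37 °C under 5% CO₂. After 72 h with a range of compound concentrations, MTT was added for a further 4 h at 37 °C. Formazan was dissolved in DMSO and absorbance read at 570 and 630 nm. Assays ran in triplicate across three independent experiments, and IC₅₀ was calculated for 50% loss of viability.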

SMILES | IC50
[O-][S+](CCCCN=C=S)CCc1ccccc1 (stereo unspecified) | 9.33 µM
[O-][S+](CCCCN=C=S)c1ccccc1 (stereo unspecified) | 7.05 µM
CCCC[S+]([O-])CCCCN=C=S (stereo unspecified) | 5.84 µM
[O-][S+](CCCCN=C=S)Cc1ccco1 (stereo unspecified) | 5.68 µM
[O-][S+](CCCCN=C=S)C1CCCC1 (stereo unspecified) | 4.45 µM
S=C=NCCCCSCc1ccccc1 | 38.3 µM

system: HepG2; experiment: Cytotoxicity against human HepG2 cells after 72 hrs by MTT assay; type: functional, cell-based; conditions: HepG2, 72 h; method in brief: as §1

SMILES | IC50
[O-][S+](CCCCN=C=S)CCc1ccccc1 (stereo unspecified) | 6.97 µM
[O-][S+](CCCCN=C=S)c1ccccc1 (stereo unspecified) | 6.34 µM
CCCC[S+]([O-])CCCCN=C=S (stereo unspecified) | 5.93 µM
[O-][S+](CCCCN=C=S)Cc1ccco1 (stereo unspecified) | 3.86 µM
[O-][S+](CCCCN=C=S)C1CCCC1 (stereo unspecified) | 3.64 µM
S=C=NCCCCSCc1ccccc1 | 12.6 µM

system: not listed separately; experiment: Cytotoxicity against human SH-SY5Y cells after 72 hrs by MTT assay; type: functional, cell-based; conditions: not given; method in brief: as §1

SMILES | IC50
[O-][S+](CCCCN=C=S)CCc1ccccc1 (stereo unspecified) | 5.6 µM
[O-][S+](CCCCN=C=S)c1ccccc1 (stereo unspecified) | 8.75 µM
CCCC[S+]([O-])CCCCN=C=S (stereo unspecified) | 6.47 µM
[O-][S+](CCCCN=C=S)Cc1ccco1 (stereo unspecified) | 7.79 µM
[O-][S+](CCCCN=C=S)C1CCCC1 (stereo unspecified) | 7.14 µM
S=C=NCCCCSCc1ccccc1 | 20.7 µM

system: HCT-116; experiment: Cytotoxicity against human HCT116 cells after 72 hrs by MTT assay; type: functional, cell-based; conditions: HCT-116, 72 h; method in brief: as §1

SMILES | IC50
[O-][S+](CCCCN=C=S)CCc1ccccc1 (stereo unspecified) | 8.02 µM
[O-][S+](CCCCN=C=S)c1ccccc1 (stereo unspecified) | 4.53 µM
CCCC[S+]([O-])CCCCN=C=S (stereo unspecified) | 2.81 µM
[O-][S+](CCCCN=C=S)Cc1ccco1 (stereo unspecified) | 3.47 µM
[O-][S+](CCCCN=C=S)C1CCCC1 (stereo unspecified) | 3.14 µM
S=C=NCCCCSCc1ccccc1 | 41.5 µM

system: Vero; experiment: Cytotoxicity against African green monkey Vero cells after 72 hrs by MTT assay; type: cell-based; conditions: Chlorocebus sabaeus

SMILES | IC50
[O-][S+](CCCCN=C=S)CCc1ccccc1 (stereo unspecified) | 6.82 µM
[O-][S+](CCCCN=C=S)c1ccccc1 (stereo unspecified) | 4.33 µM
CCCC[S+]([O-])CCCCN=C=S (stereo unspecified) | 5.15 µM
[O-][S+](CCCCN=C=S)Cc1ccco1 (stereo unspecified) | 5.25 µM
[O-][S+](CCCCN=C=S)C1CCCC1 (stereo unspecified) | 4.6 µM
S=C=NCCCCSCc1ccccc1 | 24.9 µM

system: A549; experiment: Cytotoxicity against human A549 cells after 72 hrs by MTT assay; type: functional, cell-based; conditions: A549, 72 h
Method in brief: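 After 72 h with a range of compound concentrations, MTT was added for a further 4 h at 37 °C. Formazan was dissolved in DMSO and absorbance read at 570 and 630 nm. Assays ran in triplicate across three independent experiments, and IC₅₀ was calculated for 50% loss of viability.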

SMILES | IC50
[O-][S+](CCCCN=C=S)CCc1ccccc1 (stereo unspecified) | 10.2 µM
[O-][S+](CCCCN=C=S)c1ccccc1 (stereo unspecified) | 23.8 µM
CCCC[S+]([O-])CCCCN=C=S (stereo unspecified) | 9.56 µM
[O-][S+](CCCCN=C=S)Cc1ccco1 (stereo unspecified) | 5.64 µM
[O-][S+](CCCCN=C=S)C1CCCC1 (stereo unspecified) | 10.1 µM
S=C=NCCCCSCc1ccccc1 | 51.3 µM
